Data taken from ChEMBL document CHEMBL5584364, “Reaping the Chemical Diversity of Morinagamyces vermicularis Using Feature-Based Molecular Networking” (J Nat Prod, 2024).
≈ marks a conversion by molar mass, not a printed value. Calls of active or inactive are those of the source. The rule behind the calls is not given here.

Columns and labels:
[1] = tested on: Pseudomonas aeruginosa; assay: Antibacterial activity against Pseudomonas aeruginosa assessed as reduction in microbial growth incubated for overnight by serial dilution assay; assay type: functional, organism-based
Summary of the method: (§1)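 MIC50 determined against Gram-positive and Gram-negative bacteria. Positive controls: oxytetracycline for most bacteria, ciprobay for A. baumannii, gentamycin for Ps. aeruginosa. Values given in µg/mL; "–" means no inhibition under test conditions.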

[2] = tested on: Escherichia coli; assay: Antibacterial activity against Escherichia coli assessed as reduction in microbial growth incubated for overnight by serial dilution assay; assay type: functional; summary of the method: as §1
[3] = tested on: Staphylococcus aureus; assay: Antibacterial activity against Staphylococcus aureus assessed as reduction in microbial growth incubated for overnight by serial dilution assay; assay type: functional; summary of the method: as §1
[4] = tested on: Schizosaccharomyces pombe; assay: Antifungal activity against Schizosaccharomyces pombe assessed as reduction in fungal growth incubated for overnight by serial dilution assay; assay type: functional
Summary of the method: (§2)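 MIC50 determined against five fungi (C. albicans, M. hiemalis, R. glutinis, S. pombe, W. anomalus), with nystatin as positive control. Values given in µg/mL; "–" means no inhibition under test conditions.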

[5] = tested on: Bacillus subtilis; assay: Antibacterial activity against Bacillus subtilis assessed as reduction in microbial growth incubated for overnight by serial dilution assay; assay type: functional; summary of the method: as §1
[6] = tested on: Rhodotorula glutinis; assay: Antifungal activity against Rhodotorula glutinis assessed as reduction in fungal growth incubated for overnight by serial dilution assay; assay type: functional; summary of the method: as §2
[7] = Cytotoxicity against mouse L929 cells assessed as reduction in cell viability after 5 days by MTT assay; assay type: toxicity, cell-based
Summary of the method: (§3)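 Cytotoxicity read by MTT method against mammalian cell lines (human endocervical adenocarcinoma KB 3.1, mouse fibroblast L929), with epothilone B as positive control. IC50 reported in µM.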

[8] = tested on: Wickerhamomyces anomalus; assay: Antifungal activity against Wickerhamomyces anomalus assessed as reduction in fungal growth incubated for overnight by serial dilution assay; assay type: functional; summary of the method: as §2
[9] = (§4) Cytotoxicity against human KB-3-1 cells assessed as reduction in cell viability after 5 days by MTT assay; assay type: toxicity, cell-based; settings: human, KB-3-1 cells; summary of the method: as §3
[10] = tested on: Mucor hiemalis; assay: Antifungal activity against Mucor hiemalis assessed as reduction in fungal growth incubated for overnight by serial dilution assay; assay type: functional; summary of the method: as §2
[11] = tested on: Chromobacterium violaceum; assay: Antibacterial activity against Chromobacterium violaceum assessed as reduction in microbial growth incubated for overnight by serial dilution assay; assay type: functional; summary of the method: as §1
[12] = tested on: Candida albicans; assay: Antifungal activity against Candida albicans assessed as reduction in fungal growth incubated for overnight by serial dilution assay; assay type: functional; summary of the method: as §2
[13] = tested on: KB 3-1; assay: as §4; assay type: toxicity, cell-based; settings: kb 3-1; summary of the method: as §3
[14] = tested on: Acinetobacter baumannii; assay: Antibacterial activity against Acinetobacter baumannii assessed as reduction in microbial growth incubated for overnight by serial dilution assay

Compound | Activity [2] | Activity [1] | MIC [3] | MIC [4] | MIC [5] | MIC [6] | IC50 at 5 days [7] | MIC ([8]; Hansenula anomala) | IC50 at 5 days [9] | MIC [10] | MIC [12] | Activity [11] | also measured
GENTAMICIN |  |  |  |  |  |  |  |  |  |  |  |  | MIC [1]: 0.42 µg/mL
CN1C(=O)C23SSC4c5ccccc5O[C@]41C(=O)N2O[C@]1(C[C@H](O)C=CC1=O)[C@H]3O (stereo partly specified) | inactive | inactive | 8.3 µg/mL | 66.6 µg/mL (≈ 149 µM) | 16.6 µg/mL | 33.3 µg/mL (≈ 74.3 µM) | 42 µM | 33.3 µg/mL (≈ 74.3 µM) | 49 µM | 8 µg/mL (≈ 17.8 µM) | 66.6 µg/mL (≈ 149 µM) |  | MIC [11]: 16.6 µg/mL
CSC1c2ccccc2O[C@]12C(=O)N1O[C@]3(CCC=CC3=O)[C@@H](O)C1(SC)C(=O)N2C (stereo partly specified) | inactive | inactive | 66.6 µg/mL |  | 66.6 µg/mL |  | 5 µM |  | 15 µM |  |  | inactive | Activity [4]: inactive; Activity [6]: inactive; Activity [8]: inactive; Activity [10]: inactive; Activity [12]: inactive
CN1C(=O)C23SSSC4c5ccccc5O[C@]41C(=O)N2O[C@]1(C[C@H](O)[C@H](O)CC1=O)[C@H]3O (stereo partly specified) | inactive | inactive |  | 66.6 µg/mL (≈ 134 µM) | 66.6 µg/mL | 66.6 µg/mL (≈ 134 µM) | 50 µM | 33.3 µg/mL (≈ 66.8 µM) |  | 66.6 µg/mL (≈ 134 µM) | 66.6 µg/mL (≈ 134 µM) | inactive | Activity [3]: inactive; IC50 [13]: Non-Toxic
CN(C)[C@@H]1C(O)=C(C(N)=O)C(=O)[C@@]2(O)C(O)=C3C(=O)c4c(O)cccc4[C@@](C)(O)[C@H]3[C@H](O)[C@@H]12 [OXYTETRACYCLINE] |  |  | 0.83 µg/mL |  | 16.6 µg/mL |  |  |  |  |  |  |  | MIC [2]: 3.3 µg/mL; MIC [11]: 0.83 µg/mL
C/C(=C\c1csc(C)n1)[C@@H]1C[C@@H]2O[C@@H]2CCC[C@H](C)[C@H](O)[C@@H](C)C(=O)C(C)(C)[C@H](O)CC(=O)O1 |  |  |  |  |  |  | 0.00052 µM |  | 4e-05 µM |  |  |  | 
O=C(O)c1cn(C2CC2)c2cc(N3CCNCC3)c(F)cc2c1=O [CIPROFLOXACIN] |  |  |  |  |  |  |  |  |  |  |  |  | MIC [14]: 0.53 µg/mL
CN1C(=O)C23SSC4c5ccccc5O[C@]41C(=O)N2O[C@]1(C[C@H](O)[C@H](O)CC1=O)[C@H]3O (stereo partly specified) | inactive | inactive | 33.3 µg/mL | 66.6 µg/mL (≈ 143 µM) | 33.3 µg/mL | 66.6 µg/mL (≈ 143 µM) | 58 µM | 66.6 µg/mL (≈ 143 µM) | 54 µM | 33.3 µg/mL (≈ 71.4 µM) |  | inactive | Activity [12]: inactive
NYSTATIN |  |  |  | 4.2 µg/mL |  | 2.1 µg/mL |  |  |  | 8.3 µg/mL | 16.6 µg/mL |  | MIC [8]: 8.3 µg/mL
